Test results reported in ChEMBL document CHEMBL1687712, “Antiviral effects of lamivudine, emtricitabine, adefovir dipivoxil, and tenofovir disoproxil fumarate administered orally alone and in combination to woodchucks with chronic woodchuck hepatitis virus infection” (Antimicrob Agents Chemother, 2008).
The source made the active and inactive calls. No cut-off for these calls is given here.

Experiments:
[1] = system: Marmota monax; experiment: Toxicity in Woodchuck hepatitis virus infected woodchuck assessed as effect on hematological parameters at 15 mg/kg, po qd for 48 weeks measured up to 60 weeks; format: organism-based; parameters: dose 15 mg/kg, route oral; conditions: in vivo
Summary of the method: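 Chronic WHV-carrier woodchucks, 5 per group, were dosed orally once daily in liquid diet for 48 weeks, with a placebo diet-only group. Body weights were monitored. Complete blood counts were taken 2 weeks pretreatment, at weeks 12, 36 and 48 of treatment, and 12 weeks after withdrawal. Values were compared with placebo controls.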

[2] = system: Woodchuck hepatitis virus; experiment: Antiviral activity against Woodchuck hepatitis virus infected in woodchuck assessed as absent of lesion in lobular hepatitis at 15 mg/kg, po qd measured on 36th week on 48 weeks study; format: functional, organism-based; parameters: dose 15 mg/kg
Summary of the method: (§1)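 Chronic WHV-carrier adult woodchucks (inoculated at 3 days of age), 5 per group, dosed orally once daily for 48 weeks by dose syringe, drug in saline suspended in semisynthetic liquid diet; placebo is diet alone. Ultrasound-guided needle liver biopsies under ketamine/xylazine, formalin-fixed, H&E stained; portal and lobular hepatitis graded 0 (absent) to 4 (most severe).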

[3] = system: Woodchuck hepatitis virus; experiment: Antiviral activity against Woodchuck hepatitis virus infected in woodchuck assessed as reduction of viral antigen level in serum at 15 mg/kg, po qd measured on 12th week on 48 weeks study (reference value: 4.3 +/- 1.5 log10 ng/ml); format: functional
[4] = system: Woodchuck hepatitis virus; experiment: Antiviral activity against Woodchuck hepatitis virus infected in woodchuck assessed as reduction of viral RNA level per ug of total cell DNA at 15 mg/kg, po qd measured on 36th week on 48 weeks study (reference value: 33 +/- 21 pg); format: functional
Summary of the method: (§2)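 Chronic WHV-carrier woodchucks, 5 per group, 15 mg/kg/day oral once daily for 48 weeks in liquid diet. Needle liver biopsies were snap-frozen in liquid nitrogen and stored at −70°C. Hepatic WHV DNA replicative intermediates were quantified by Southern blot (pg/μg total cell DNA) and WHV RNA by Northern blot; group means ± SD were compared with pretreatment and placebo.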

[5] = system: Woodchuck hepatitis virus; experiment: Antiviral activity against Woodchuck hepatitis virus infected in woodchuck assessed as absent of lesion in portal hepatitis at 15 mg/kg, po qd measured on 36th week on 48 weeks study; format: functional, organism-based; parameters: dose 15 mg/kg; summary of the method: as §1
[6] = system: Woodchuck hepatitis virus; experiment: Antiviral activity against Woodchuck hepatitis virus infected in woodchuck assessed as frequency of hepatocytes expressing viral antigen at 15 mg/kg, po qd measured on 12th week on 48 weeks study; format: functional, Hepatocyte
Summary of the method: (§3)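 Chronic WHV-carrier woodchucks, 5 per group, given 15 mg/kg/day orally once daily for 48 weeks in liquid diet; placebo is diet alone. Liver biopsies at pretreatment, weeks 12, 36, 48 and 12 weeks after withdrawal. Cytoplasmic WHsAg staining scored 0–4: 1 ≤1%, 2 ≤2%, 3 ≤5%, 4 ≥10% of hepatocytes.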

[7] = system: Woodchuck hepatitis virus; experiment: Antiviral activity against Woodchuck hepatitis virus infected in woodchuck assessed as reduction of viral antigen positive hepatocytes at 15 mg/kg, po qd measured on 12th week on 48 weeks study (reference value: 55 +/- 32 %); format: functional, Hepatocyte; parameters: scale not given: the % may be the effect or the level left
Summary of the method: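 Chronic WHV-carrier woodchucks, 5 per group, 15 mg/kg/day oral once daily for 48 weeks in liquid diet. Liver biopsies were taken at pretreatment, weeks 12, 36, 48 and week 60. Percentage of hepatocytes positive for WHcAg was given as group mean ± SD and compared with pretreatment and placebo.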

[8] = system: Marmota monax; experiment: Toxicity in Woodchuck hepatitis virus infected woodchuck assessed as increase of liver aspartate aminotransferase activity at 15 mg/kg, po qd for 48 weeks; format: organism-based; parameters: dose 15 mg/kg, route oral; conditions: in vivo, 8064 h
Summary of the method: (§4)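 Woodchucks chronically infected with WHV, 5 per group, received oral drug once daily in liquid diet for 48 weeks; placebo got diet only. Serum chemistry (GGT, ALP, ALT, AST, SDH, among others) was run 2 weeks pretreatment, at week 0, every other week to week 12, then monthly to week 48. Sampling continued at 2, 4, 6, 8 and 12 weeks post-treatment.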

[9] = system: Woodchuck hepatitis virus; experiment: Antiviral activity against Woodchuck hepatitis virus infected in woodchuck assessed as reduction of viral RNA level per ug of total cell DNA at 15 mg/kg, po qd measured on 12th week on 48 weeks study (reference value: 46 +/- 25 pg); format: functional; summary of the method: as §2
[10] = system: Woodchuck hepatitis virus; experiment: Antiviral activity against Woodchuck hepatitis virus infected in woodchuck assessed as reduction of viral DNA replicative intermediate level per ug of total cell DNA at 15 mg/kg, po qd for 48 weeks measured on 60th week (reference value: 979 pg); format: functional; summary of the method: as §2
[11] = system: Woodchuck hepatitis virus; experiment: Antiviral activity against Woodchuck hepatitis virus infected in woodchuck assessed as frequency of hepatocytes expressing viral antigen at 15 mg/kg, po qd for 48 weeks; format: functional, Hepatocyte; summary of the method: as §3
[12] = system: Woodchuck hepatitis virus; experiment: Antiviral activity against Woodchuck hepatitis virus infected in woodchuck assessed as reduction of viral DNA replicative intermediate level per ug of total cell DNA at 15 mg/kg, po qd measured on 12th week on 48 weeks study (reference value: 1495 +/- 890 pg); format: functional; summary of the method: as §2
[13] = system: Marmota monax; experiment: Toxicity in Woodchuck hepatitis virus infected woodchuck assessed as increase of liver alanine aminotransferase activity at 15 mg/kg, po qd measured on 4 to 24 weeks on 48 week study; format: organism-based; parameters: dose 15 mg/kg, route oral; conditions: in vivo; summary of the method: as §4
[14] = system: Woodchuck hepatitis virus; experiment: Antiviral activity against Woodchuck hepatitis virus infected in woodchuck assessed as absent of lobular in portal hepatitis at 15 mg/kg, po qd for 48 weeks; format: functional, organism-based; parameters: dose 15 mg/kg
Summary of the method: (§5)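 Adult chronic WHV-carrier woodchucks (neonatally inoculated), 5 per group, given drug once daily by dose syringe in semisynthetic liquid diet, for 48 weeks; placebo got diet alone. Ultrasound-guided needle liver biopsies under ketamine/xylazine anesthesia at pretreatment, weeks 12, 36, 48 and 12 weeks post-withdrawal. Biopsies were formalin-fixed, paraffin-embedded and H&E stained. Portal and lobular hepatitis were graded 0 (absent) to 4 (most severe).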

[15] = system: Woodchuck hepatitis virus; experiment: Antiviral activity against Woodchuck hepatitis virus infected in woodchuck assessed as absent of lesion in lobular hepatitis at 15 mg/kg, po qd for 48 weeks measured on 60th week; format: functional, organism-based; parameters: dose 15 mg/kg; summary of the method: as §5

| Structure (SMILES) | Activity [1] | Activity [2] | Activity [3] | Activity [4] | Activity [5] | Activity [6] | Activity [7] | Activity [8] | Activity [9] | Activity [10] | Activity [11] | Activity [12] | Activity [13] | Activity [14] | Activity [15] |
| --- | --- | --- | --- | --- | --- | --- | --- | --- | --- | --- | --- | --- | --- | --- | --- |
| CC(C)OC(=O)OCOP(=O)(CO[C@H](C)Cn1cnc2c(N)ncnc21)OCOC(=O)OC(C)C.O=C(O)/C=C/C(=O)O [TENOFOVIR DISOPROXIL FUMARATE] | Non-toxic | Active | 3.4 log10ng/ml | 25 pg | Active | 0% | 30% | Toxic | 30 pg | 1374 pg | 1% | 870 pg | Toxic |  |  |
| CC(C)(C)C(=O)OCOP(=O)(COCCn1cnc2c(N)ncnc21)OCOC(=O)C(C)(C)C [ADEFOVIR DIPIVOXIL] | Non-toxic | Active | 4.3 log10ng/ml | 34 pg |  | 1% | 21% | Toxic | 33 pg | 1147 pg | 2% | 330 pg | Toxic | Active | Active |
